The target in data set [1] is Cytochrome P450 2D6 (Homo sapiens, UniProt P10635). The data set can be described thus: Inhibition of CYP2D6. The data set is classed as ADME.
In data set [2] the target is T1, Beta-2 adrenergic receptor (Homo sapiens, UniProt P07550). Put plainly: Agonist activity at human beta2 adrenergic receptor. In kind it is functional.
For data set [3], the target named is T2, Beta-3 adrenergic receptor (Homo sapiens, UniProt P13945). The data set can be described thus: Agonist activity at human beta3 adrenergic receptor. In kind it is functional.
Target sequence in this assay (P13945 whole entry): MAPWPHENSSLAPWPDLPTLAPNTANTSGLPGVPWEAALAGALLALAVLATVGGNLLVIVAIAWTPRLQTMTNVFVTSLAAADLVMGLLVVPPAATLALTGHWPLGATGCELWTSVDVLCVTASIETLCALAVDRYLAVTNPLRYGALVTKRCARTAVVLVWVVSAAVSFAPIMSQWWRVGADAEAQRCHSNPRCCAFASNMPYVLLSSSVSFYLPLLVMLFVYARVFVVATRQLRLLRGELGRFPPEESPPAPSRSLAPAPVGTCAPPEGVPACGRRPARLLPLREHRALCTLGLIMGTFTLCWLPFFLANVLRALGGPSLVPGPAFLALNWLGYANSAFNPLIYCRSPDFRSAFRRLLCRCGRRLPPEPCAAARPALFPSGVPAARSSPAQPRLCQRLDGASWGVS
Data set [4] addresses T2, Beta-3 adrenergic receptor. Put plainly: Agonist activity at human beta3 adrenergic receptor relative to control. The data set is classed as functional.
Target sequence in this assay (P13945 whole entry, looked up): as the sequence (P13945 whole entry) above
Data set [5] has as its target T3, Beta-1 adrenergic receptor (Homo sapiens, UniProt P08588). The data set can be described thus: Agonist activity at human beta1 adrenergic receptor. In kind it is functional.
For data set [6], the target named is Cytochrome P450 3A4 (Homo sapiens, UniProt P08684). The data set can be described thus: Inhibition of CYP3A4. The data set is classed as ADME.
Sequence of Cytochrome P450 3A4 (P08684 whole entry): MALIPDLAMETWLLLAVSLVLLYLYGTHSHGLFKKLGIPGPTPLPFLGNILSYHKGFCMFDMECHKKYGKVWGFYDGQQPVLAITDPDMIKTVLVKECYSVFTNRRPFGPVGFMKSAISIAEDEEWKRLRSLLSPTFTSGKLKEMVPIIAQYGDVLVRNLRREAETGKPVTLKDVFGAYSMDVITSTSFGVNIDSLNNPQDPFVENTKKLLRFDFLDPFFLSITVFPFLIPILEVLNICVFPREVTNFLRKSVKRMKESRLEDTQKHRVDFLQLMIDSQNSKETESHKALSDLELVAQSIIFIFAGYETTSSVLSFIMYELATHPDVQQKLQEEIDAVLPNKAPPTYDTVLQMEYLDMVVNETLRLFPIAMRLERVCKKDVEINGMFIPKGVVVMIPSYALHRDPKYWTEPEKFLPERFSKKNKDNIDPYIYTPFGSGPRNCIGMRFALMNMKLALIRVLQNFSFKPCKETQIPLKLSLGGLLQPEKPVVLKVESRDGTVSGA
The nature of data set [7]: Mutagenic activity in Salmonella Typhimurium assessed as 2 fold increase of revertants at 30 to 600 ug/plate by AMES test relative to control in absence of S9 fraction. In kind it is toxicity. To be noted: salmonella enterica subsp. enterica serovar typhimurium, in the assay text read “30 to 6000 ug/plate” for “30 to 600 ug/plate”. The gist of the method: (§1)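 Ames microbial mutagenesis assay in bacterial strains, run with and without S-9 metabolic activation. A positive response was defined as a 2-fold or greater increase in revertants over the control.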

Data set [8] is described as follows: Mutagenic activity in Salmonella Typhimurium assessed as 2 fold increase of revertants at 30 to 600 ug/plate by AMES test relative to control in presence of S9 fraction. To be noted: salmonella enterica subsp. enterica serovar typhimurium, in the assay text read “30 to 6000 ug/plate” for “30 to 600 ug/plate”. The data set is classed as toxicity. The procedure, abridged: as §1

Data set [9] is described as follows: Half life in iv dosed rat. To be noted: in vivo. The data set is classed as ADME, organism-based.
Data set [10] concerns the target T1, Beta-2 adrenergic receptor. Put plainly: Binding affinity to human beta2 adrenergic receptor.
Data set [11] deals with Nav1.5 (Homo sapiens, UniProt Q14524). The data set can be described thus: Inhibition of human Nav1.5 at 30 uM.
Sequence of Nav1.5 (Q14524 whole entry): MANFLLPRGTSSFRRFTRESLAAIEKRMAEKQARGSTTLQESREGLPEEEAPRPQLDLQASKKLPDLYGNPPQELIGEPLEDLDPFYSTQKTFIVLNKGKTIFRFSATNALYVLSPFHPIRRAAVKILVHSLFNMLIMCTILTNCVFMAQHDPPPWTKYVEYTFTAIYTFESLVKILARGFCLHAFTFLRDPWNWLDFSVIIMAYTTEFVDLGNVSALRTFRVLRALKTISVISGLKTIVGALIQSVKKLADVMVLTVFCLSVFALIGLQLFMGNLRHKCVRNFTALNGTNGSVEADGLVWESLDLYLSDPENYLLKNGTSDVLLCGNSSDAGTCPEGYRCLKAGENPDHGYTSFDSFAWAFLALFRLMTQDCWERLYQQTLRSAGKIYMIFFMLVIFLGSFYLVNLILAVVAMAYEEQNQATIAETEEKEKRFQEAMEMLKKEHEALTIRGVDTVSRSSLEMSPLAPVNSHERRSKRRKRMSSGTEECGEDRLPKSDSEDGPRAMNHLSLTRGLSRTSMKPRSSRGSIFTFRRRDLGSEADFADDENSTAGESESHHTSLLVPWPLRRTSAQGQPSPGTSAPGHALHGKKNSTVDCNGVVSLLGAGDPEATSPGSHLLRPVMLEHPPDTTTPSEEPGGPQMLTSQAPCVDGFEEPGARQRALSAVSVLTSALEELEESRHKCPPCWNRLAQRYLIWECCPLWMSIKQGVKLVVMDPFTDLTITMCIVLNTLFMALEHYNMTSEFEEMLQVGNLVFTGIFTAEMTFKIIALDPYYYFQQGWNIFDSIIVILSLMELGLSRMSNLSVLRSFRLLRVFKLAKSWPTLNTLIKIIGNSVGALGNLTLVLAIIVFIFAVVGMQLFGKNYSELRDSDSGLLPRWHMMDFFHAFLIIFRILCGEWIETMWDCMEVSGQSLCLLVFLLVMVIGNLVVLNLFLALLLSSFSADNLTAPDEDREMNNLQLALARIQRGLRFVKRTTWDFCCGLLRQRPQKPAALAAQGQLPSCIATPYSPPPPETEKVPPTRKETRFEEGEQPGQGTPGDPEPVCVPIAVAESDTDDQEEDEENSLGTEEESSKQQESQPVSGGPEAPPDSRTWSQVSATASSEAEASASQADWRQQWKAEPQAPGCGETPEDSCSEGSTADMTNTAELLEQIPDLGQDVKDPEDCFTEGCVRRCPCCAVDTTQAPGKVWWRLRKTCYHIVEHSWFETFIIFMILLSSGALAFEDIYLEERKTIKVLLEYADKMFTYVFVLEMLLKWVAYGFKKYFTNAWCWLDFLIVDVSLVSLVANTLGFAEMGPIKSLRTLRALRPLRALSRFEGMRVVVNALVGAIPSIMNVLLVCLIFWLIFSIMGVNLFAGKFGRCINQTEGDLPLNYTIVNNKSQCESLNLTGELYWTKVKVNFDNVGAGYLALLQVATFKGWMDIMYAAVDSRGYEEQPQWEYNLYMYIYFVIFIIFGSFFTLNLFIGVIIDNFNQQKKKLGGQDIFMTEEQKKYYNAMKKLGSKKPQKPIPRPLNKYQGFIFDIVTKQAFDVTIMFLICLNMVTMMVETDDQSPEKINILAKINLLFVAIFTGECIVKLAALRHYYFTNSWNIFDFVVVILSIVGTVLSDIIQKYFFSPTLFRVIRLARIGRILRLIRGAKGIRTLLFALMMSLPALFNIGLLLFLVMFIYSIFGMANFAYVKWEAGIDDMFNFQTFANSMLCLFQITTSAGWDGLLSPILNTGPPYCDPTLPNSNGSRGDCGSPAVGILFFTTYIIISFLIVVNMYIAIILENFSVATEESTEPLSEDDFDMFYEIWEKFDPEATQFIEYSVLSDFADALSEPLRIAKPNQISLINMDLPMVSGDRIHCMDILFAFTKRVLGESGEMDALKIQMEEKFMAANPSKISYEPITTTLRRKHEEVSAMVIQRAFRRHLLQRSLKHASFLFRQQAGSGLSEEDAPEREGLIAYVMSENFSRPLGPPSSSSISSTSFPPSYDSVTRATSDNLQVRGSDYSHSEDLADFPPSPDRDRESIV
Data set [12] is described as follows: Solubility of the compound at pH < 5.2. In kind it is physicochemical.
Data set [13] can be described thus: Metabolic stability in rat liver microsomes assessed as compound remaining after 45 mins. To be noted: read-out: Stability. The data set is classed as ADME, Microsome.
A short description of data set [14]: Metabolic stability in human liver microsomes assessed as compound remaining after 45 mins. In kind it is ADME, Microsome. Particulars: read-out: Stability. In general terms: Microsomes from liver hold many membrane-bound enzymes, among them those of drug oxidation.
Data set [15] can be described thus: Half life in iv dosed rhesus monkey. The data set is classed as ADME, organism-based, Macaca mulatta. To be noted: in vivo.
Data set [16] can be described thus: Plasma clearance in iv dosed rhesus monkey. In kind it is ADME, organism-based, Macaca mulatta.
A short description of data set [17]: Metabolic stability in rhesus monkey liver microsomes assessed as compound remaining after 45 mins. To be noted: read-out: Stability. The data set is classed as ADME, Macaca mulatta, Microsome.
A short description of data set [18]: Solubility of the compound at pH 7.4. In kind it is physicochemical. To be noted: buffer.
The nature of data set [19]: Volume of distribution in dog. In kind it is ADME, organism-based, Canis lupus familiaris. To be noted: in vivo.
Data set [20] addresses T4, Cytochrome P450 2C8 (Homo sapiens, UniProt P10632).
T4 sequence (P10632 whole entry): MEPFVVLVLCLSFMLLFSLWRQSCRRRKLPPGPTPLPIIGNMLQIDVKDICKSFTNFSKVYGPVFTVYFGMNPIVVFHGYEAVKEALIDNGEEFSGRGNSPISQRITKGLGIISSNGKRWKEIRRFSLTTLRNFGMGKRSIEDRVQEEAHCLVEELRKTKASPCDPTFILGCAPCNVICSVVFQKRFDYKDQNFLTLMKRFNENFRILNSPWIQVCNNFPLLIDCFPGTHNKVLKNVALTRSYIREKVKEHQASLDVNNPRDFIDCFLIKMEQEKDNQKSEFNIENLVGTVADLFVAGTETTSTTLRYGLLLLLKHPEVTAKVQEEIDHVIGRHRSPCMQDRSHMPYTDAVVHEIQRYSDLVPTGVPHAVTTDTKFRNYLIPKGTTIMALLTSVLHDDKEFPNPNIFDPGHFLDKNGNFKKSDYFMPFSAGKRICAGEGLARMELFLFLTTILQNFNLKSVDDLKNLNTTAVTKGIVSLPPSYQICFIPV
Put plainly: Inhibition of CYP2C8. In kind it is ADME.

Data set [21] in a line: Oral bioavailability rat. In kind it is ADME, organism-based. To be noted: in vivo.
The nature of data set [22]: Oral bioavailability in dog. In kind it is ADME, organism-based, Canis lupus familiaris. To be noted: in vivo.
Data set [23] in a line: (§2) Half life in iv dosed dog. The data set is classed as ADME, organism-based, Canis lupus familiaris. Particulars: in vivo.
The target of data set [24] is T3, Beta-1 adrenergic receptor. The data set can be described thus: Binding affinity to human beta1 adrenergic receptor.
Data set [25] has as its target Voltage-gated inwardly rectifying potassium channel KCNH2 (Homo sapiens, UniProt Q12809). Put plainly: Inhibition of human ERG.
Data set [26] in a line: Volume of distribution in rat. In kind it is ADME, organism-based. Particulars: in vivo.
The nature of data set [27]: Oral bioavailability in rhesus monkey. To be noted: in vivo. The data set is classed as ADME, organism-based, Macaca mulatta.
Data set [28] addresses Cytochrome P450 2C9 (Homo sapiens, UniProt P11712). Put plainly: Inhibition of CYP2C9. The data set is classed as ADME.
Data set [29] is described as follows: Mutagenic activity in Salmonella Typhimurium by AMES test in presence of S9 fraction. The data set is classed as toxicity. Particulars: salmonella enterica subsp. enterica serovar typhimurium, in the assay text read “5-fluorouracil forward mutation assay” for “AMES test”.
Data set [30] in a line: Volume of distribution in rhesus monkey. To be noted: in vivo. In kind it is ADME, organism-based, Macaca mulatta.
A short description of data set [31]: Plasma clearance in iv dosed dog. The data set is classed as ADME, organism-based, Canis lupus familiaris.
Data set [32] is described as follows: Metabolic stability in dog liver microsomes assessed as compound remaining after 45 mins. The data set is classed as ADME, Canis lupus familiaris, Microsome. Particulars: read-out: Stability.
For data set [33], the species on record is Homo sapiens. Put plainly: Selectivity ratio of human beta3 adrenergic receptor to human beta2 adrenergic receptor.
For data set [34], the system named is Canis familiaris. The data set is described as §2. In kind it is ADME, organism-based, Canis lupus familiaris. To be noted: in vivo.
The species named for data set [35] is Homo sapiens. The data set can be described thus: Selectivity ratio of human beta3 adrenergic receptor to human beta1 adrenergic receptor.

In brackets after ≈: the same amount, converted by molar mass.

T3 sequence (P08588 whole entry): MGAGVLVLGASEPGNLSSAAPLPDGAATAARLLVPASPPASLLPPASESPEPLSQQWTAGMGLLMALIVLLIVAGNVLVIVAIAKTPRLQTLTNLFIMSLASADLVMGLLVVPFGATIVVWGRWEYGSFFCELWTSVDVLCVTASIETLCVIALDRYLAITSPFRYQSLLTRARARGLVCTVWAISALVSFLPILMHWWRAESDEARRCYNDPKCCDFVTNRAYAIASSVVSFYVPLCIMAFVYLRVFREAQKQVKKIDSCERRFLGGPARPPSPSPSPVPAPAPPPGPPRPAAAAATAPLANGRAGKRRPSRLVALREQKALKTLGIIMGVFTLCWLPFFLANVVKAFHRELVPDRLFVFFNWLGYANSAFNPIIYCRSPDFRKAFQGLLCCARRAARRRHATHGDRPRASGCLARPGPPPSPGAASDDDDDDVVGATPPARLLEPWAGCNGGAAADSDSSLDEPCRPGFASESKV
T1 sequence (P07550 whole entry): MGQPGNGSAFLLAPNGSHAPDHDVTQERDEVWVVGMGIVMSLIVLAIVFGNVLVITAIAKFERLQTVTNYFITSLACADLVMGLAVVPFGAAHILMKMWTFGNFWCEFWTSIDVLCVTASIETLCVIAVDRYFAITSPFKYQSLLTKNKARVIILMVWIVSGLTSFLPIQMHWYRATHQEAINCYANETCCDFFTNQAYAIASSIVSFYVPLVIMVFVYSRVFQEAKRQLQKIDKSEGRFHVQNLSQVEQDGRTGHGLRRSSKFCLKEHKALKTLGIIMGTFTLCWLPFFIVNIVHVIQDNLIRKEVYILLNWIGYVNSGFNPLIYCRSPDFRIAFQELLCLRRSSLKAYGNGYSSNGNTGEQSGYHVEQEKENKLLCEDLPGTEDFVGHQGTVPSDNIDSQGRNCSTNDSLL
Sequence of Cytochrome P450 2D6 (P10635 whole entry): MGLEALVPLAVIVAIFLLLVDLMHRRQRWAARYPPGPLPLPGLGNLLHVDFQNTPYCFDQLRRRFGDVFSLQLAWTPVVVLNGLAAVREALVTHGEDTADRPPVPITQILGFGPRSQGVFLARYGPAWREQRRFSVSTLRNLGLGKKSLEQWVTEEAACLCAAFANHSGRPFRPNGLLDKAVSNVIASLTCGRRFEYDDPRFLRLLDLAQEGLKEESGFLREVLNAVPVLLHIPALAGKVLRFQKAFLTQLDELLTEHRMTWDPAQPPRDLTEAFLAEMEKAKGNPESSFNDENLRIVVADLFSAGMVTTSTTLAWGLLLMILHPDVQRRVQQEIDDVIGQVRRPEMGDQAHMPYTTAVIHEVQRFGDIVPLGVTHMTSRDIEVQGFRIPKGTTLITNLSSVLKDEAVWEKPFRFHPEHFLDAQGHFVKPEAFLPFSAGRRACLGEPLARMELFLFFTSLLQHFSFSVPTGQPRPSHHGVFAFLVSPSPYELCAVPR
Sequence of Cytochrome P450 2C9 (P11712 whole entry): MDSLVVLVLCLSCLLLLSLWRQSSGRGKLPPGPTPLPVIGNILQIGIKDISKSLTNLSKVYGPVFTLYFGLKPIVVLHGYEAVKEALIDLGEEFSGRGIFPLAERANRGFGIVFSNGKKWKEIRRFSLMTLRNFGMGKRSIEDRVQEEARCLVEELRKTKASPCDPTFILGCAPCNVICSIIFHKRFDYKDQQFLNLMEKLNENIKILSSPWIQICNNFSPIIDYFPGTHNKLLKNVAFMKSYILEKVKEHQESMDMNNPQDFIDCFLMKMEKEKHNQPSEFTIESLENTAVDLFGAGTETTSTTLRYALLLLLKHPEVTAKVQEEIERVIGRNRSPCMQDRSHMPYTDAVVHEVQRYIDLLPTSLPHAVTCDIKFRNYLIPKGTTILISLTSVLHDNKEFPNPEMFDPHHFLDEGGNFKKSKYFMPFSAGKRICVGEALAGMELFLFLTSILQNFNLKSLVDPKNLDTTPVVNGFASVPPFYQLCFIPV

By IC50 is commonly meant the concentration that gives 50% inhibition. A word on the EC50: it is the concentration at which the effect is half-maximal. `O=S(=O)(Nc1ccc(C[C@@H]2CC[C@H]([C@H](O)c3ccccc3)N2)cc1)c1ccc(-c2nc(-c3ccc(C(F)(F)F)cc3)cs2)cc1`: the INH in [1] and in data set [6] was above 50 µM each time. The IC50 in [2] is 2.51 µM; in data set [5], 2.19 µM. Also, the EC50 in data set [3] (read-out: EC50) was 0.0041 µM. This compound returned an Activity in data set [4] of 95%.
On to `CC(Cc1ccc(NS(=O)(=O)c2ccc(-c3nc(-c4ccc(C(F)(F)F)cc4)cs3)cc2)cc1)NC(C)[C@H](O)c1ccccc1` (mixture of isomers), for which, in data set [3], the EC50 result was “Not Active”.
Regarding `O=S(=O)(Nc1ccc(CCNC[C@H](O)c2ccccc2)cc1)c1ccc(-c2nc(-c3ccc(C(F)(F)F)cc3)cs2)cc1`, the values for the IC50 in data set [2] and in [5] were 0.78 µM and 1.04 µM, respectively. In addition, the EC50 in data set [3] (read-out: EC50) stood at 0.011 µM. The compound further yielded an Activity in [4] of 95%.
For the compound `Nc1ccc(C[C@@H]2CC[C@H]([C@H](O)c3ccccc3)N2)cc1`, the Activity result in [7] and in [8] was “Non-toxic” each time.
`O=S(=O)(Nc1ccc(CC2CC[C@@H]([C@@H](O)c3ccccc3)N2)cc1)c1ccc(-c2nc(-c3ccc(C(F)(F)F)cc3)cs2)cc1` (mixture of isomers): the figures for the IC50 in data set [2] and in [5] were 3.53 µM and 1.78 µM, respectively. Further, in data set [3] (read-out: EC50), the EC50 was 2.03 µM. Further, in data set [4], the Activity was 89%.
The term half-life denotes the time in which the quantity being followed falls by half. The inhibition is the share of the control response that was lost under treatment. By solubility is commonly meant the concentration that dissolves in the medium under given conditions. Broadly, the clearance is a measure of how efficiently the substance is removed, as volume per time. For orientation: Vd means a proportionality between amount in the body and measured concentration, not a real space. Broadly, the bioavailability is the share of a dose that reaches the circulation, judged against a reference dose that is usually intravenous. Turning to `Nc1nc(CC(=O)Nc2ccc(C[C@@H]3CC[C@H]([C@H](O)c4ccccc4)N3)cc2)cs1`, the INH in data set [1] is 2.2 µM; in data set [20] it was above 100 µM; in data set [28], above 100 µM; in data set [6], above 100 µM. Besides, the IC50 in [2] is above 20 µM; in data set [10], above 20 µM; in [24], above 20 µM; in data set [25], 11.2 µM; in data set [5], above 20 µM. For the same compound, the EC50 in data set [3] (read-out: EC50) came out at 0.00098 µM. For the same compound, the half-life was 7.7 h in data set [9], 9.9 h in data set [15] and 8.3 h in data set [23]. The inhibition at 30 µM in [11] amounted to 26%. In addition, the solubility in data set [12] is above 1800 µg/mL; in data set [18] it was 1300 µg/mL (≈ 3.08 mM). The remaining at 0.75 h was 13% in [13], 40% in data set [14], 77% in data set [17] and 23% in [32]. Moreover, the Activity was 99% in data set [4] and “Non-toxic” in [29]. Besides, the clearance is 43.4 mL/min/kg in data set [16] and 23 mL/min/kg in [31]. Further, the Vd in [19] stood at 14 L/kg; in data set [26], 5.8 L/kg; in data set [30] it was 26.4 L/kg. For the same compound, the bioavailability stood at 12% in data set [21], 18% in data set [22] and 14% in data set [27].
`O=S(=O)(Nc1ccc(CCNC[C@H](O)c2cccnc2)cc1)c1ccc(-c2nc(-c3ccc(C(F)(F)F)cc3)cs2)cc1` showed a half-life in data set [9] of 8.1 h. Moreover, the Selectivity ratio in data set [33] and in data set [35] was 1000 throughout. The results for the Vd in data set [19], in data set [26] and in data set [30] were 12 L/kg, 23 L/kg and 6.2 L/kg, respectively. In addition, the t1/2 in data set [34] was determined as 14 h.
On to `O=S(=O)(Nc1ccc(CC2CC[C@H]([C@H](O)c3ccccc3)N2)cc1)c1ccc(-c2nc(-c3ccc(C(F)(F)F)cc3)cs2)cc1` (mixture of isomers), for which the IC50 in data set [2] is 2.18 µM; in data set [5] it was 2.93 µM. In addition, the EC50 in [3] (read-out: EC50) stood at 0.015 µM. The compound further displayed an Activity in data set [4] of 101%.
In the case of `O=S(=O)(Nc1ccc(CC2CC[C@H]([C@@H](O)c3ccccc3)N2)cc1)c1ccc(-c2nc(-c3ccc(C(F)(F)F)cc3)cs2)cc1` (mixture of isomers), the IC50 in [2] worked out at 2.79 µM; in [5], 1.52 µM. Moreover, in [3] (read-out: EC50), the EC50 is 1.31 µM. This compound registered an Activity in [4] of 104%.
For `O=S(=O)(Nc1ccc(CC2CC[C@@H]([C@H](O)c3ccccc3)N2)cc1)c1ccc(-c2nc(-c3ccc(C(F)(F)F)cc3)cs2)cc1` (mixture of isomers), in that order: 3.53 µM, 2.15 µM, 0.081 µM and 104%.
Take `O=S(=O)(Nc1ccc(C[C@H]2CC[C@H]([C@H](O)c3ccccc3)N2)cc1)c1ccc(-c2nc(-c3ccc(C(F)(F)F)cc3)cs2)cc1`: the INH in data set [1] and in [6] was above 50 µM in each case. Further, the IC50 in data set [2] turned out to be 0.297 µM; in [5] it was 0.242 µM. For the same compound, in data set [3] (read-out: EC50), the EC50 was determined as 0.083 µM. For the same compound, the Activity in data set [4] was 76%.

The record behind these values is ChEMBL document CHEMBL1681775, “Design of a novel pyrrolidine scaffold utilized in the discovery of potent and selective human β3 adrenergic receptor agonists” (Bioorg Med Chem Lett, 2011).
